Assays:
[1] = system: 5′-fluorescein labeled HCV SLIIb; test: Reaction kinetics via fluorescence; type: biochemical, hepatitis C virus; conditions: pseudo Michaelis-Menten, catalytic efficiency
In short: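 Copper–peptide complexes were formed at 1.1:1 peptide:Cu. Each complex was added to 333 nM 5′-fluorescein-SLIIb with 1 mM ascorbic acid and 1 mM H2O2 in 20 mM HEPES (pH 7.4, 100 mM NaCl) at 25 °C. Fluorescence loss was followed at ex 491/em 518 nm and converted to RNA concentration by a calibration curve. Initial velocities were plotted against catalyst concentration and fit to Michaelis–Menten to give KM and kcat. Values are the mean of ≥3 trials.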

[2] = system: fluorescein-labeled IRES SLIIb; test: Time-dependent MALDI-TOF mass spectrometry of SLIIb cleavage; type: biochemical, hepatitis C virus; conditions: for Initial Rate (%Overhang/min), 2′, 3′-cPO4: overhang 2′,3′-cyclic phosphates; for Initial Rate (%Overhang/min), 2′, 3′-cPO4 / Initial Rate (%Overhang/min), 3′-AL / Initial Rate (%Overhang/min), 3′-OH / Initial Rate (%Overhang/min), 3′-PO4 / Initial Rate (%Overhang/min), 3′-PGA / Initial Rate (%Overhang/min), 3′-PG / Initial Rate (%Overhang/min), 5′-AL / Initial Rate (%Overhang/min), 5′-GemDiol / Initial Rate (%Overhang/min), 5′-OH / Initial Rate (%Overhang/min), 5′-PO4 / Initial Rate (%Overhang/min), 5′-PPA: MALDI-TOF time dependence; for Initial Rate (%Overhang/min), 3′-AL: overhang 3′-aldehyde; for Initial Rate (%Overhang/min), 3′-OH: overhang 3′-hydroxyl; for Initial Rate (%Overhang/min), 3′-PO4: overhang 3′-phosphates; for Initial Rate (%Overhang/min), 3′-PGA: overhang 3′-phosphoglycaldehyde; for Initial Rate (%Overhang/min), 3′-PG: overhang 3′-phosphoglycolate; for Initial Rate (%Overhang/min), 5′-AL: overhang 5′-aldehyde; for Initial Rate (%Overhang/min), 5′-GemDiol: overhang 5′-geminal diol; for Initial Rate (%Overhang/min), 5′-OH: overhang 5′-hydroxyl; for Initial Rate (%Overhang/min), 5′-PO4: overhang 5′-phosphate; for Initial Rate (%Overhang/min), 5′-PPA: overhang 5′-phosphopropenal; for Relative Initial Rate (Normalized Intensity/min × 1000), position A6 / Relative Initial Rate (Normalized Intensity/min × 1000), position A15 / Relative Initial Rate (Normalized Intensity/min × 1000), position A19 / Relative Initial Rate (Normalized Intensity/min × 1000), position A27 / Relative Initial Rate (Normalized Intensity/min × 1000), position A30 / Relative Initial Rate (Normalized Intensity/min × 1000), position C10 / Relative Initial Rate (Normalized Intensity/min × 1000), position C33 / Relative Initial Rate (Normalized Intensity/min × 1000), position G5 / Relative Initial Rate (Normalized Intensity/min × 1000), position G9 / Relative Initial Rate (Normalized Intensity/min × 1000), position G11 / Relative Initial Rate (Normalized Intensity/min × 1000), position G28 / Relative Initial Rate (Normalized Intensity/min × 1000), position U12 / Relative Initial Rate (Normalized Intensity/min × 1000), position U14 / Relative Initial Rate (Normalized Intensity/min × 1000), position U25 / Relative Initial Rate (Normalized Intensity/min × 1000), position U26 / Relative Initial Rate (Normalized Intensity/min × 1000), position U29 / Relative Initial Rate (Normalized Intensity/min × 1000), position U31: 10 μM SLIIb, 10 μM copper-peptide
In short: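 Reactions contained 10 μM Fl-SLIIb, 10 μM Cu–peptide, 1 mM ascorbate and 1 mM H2O2, and were sampled at 2–180 min. They were quenched on ice, C18-desalted, and analysed by negative-ion reflectron MALDI-TOF (HPA/ammonium citrate matrix, ≥1000 shots). Peaks with m/z >1500 and S/N >5 were assigned against expected product masses. Products were summed per overhang type and expressed as a fraction at each time point. Initial rate was taken from the linear region (first ~40 min).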

Row | Substance | kcat/KM [1] [µM⁻¹ min⁻¹] | Initial Rate (%Overhang/min), 2′, 3′-cPO4 [2] [%Overhang/min] | Initial Rate (%Overhang/min), 3′-AL [2] [%Overhang/min] | Initial Rate (%Overhang/min), 3′-OH [2] [%Overhang/min] | Initial Rate (%Overhang/min), 3′-PO4 [2] [%Overhang/min] | Initial Rate (%Overhang/min), 3′-PGA [2] [%Overhang/min] | Initial Rate (%Overhang/min), 3′-PG [2] [%Overhang/min] | Initial Rate (%Overhang/min), 5′-AL [2] [%Overhang/min] | Initial Rate (%Overhang/min), 5′-GemDiol [2] [%Overhang/min] | Initial Rate (%Overhang/min), 5′-OH [2] [%Overhang/min] | Initial Rate (%Overhang/min), 5′-PO4 [2] [%Overhang/min] | Initial Rate (%Overhang/min), 5′-PPA [2] [%Overhang/min] | Relative Initial Rate (Normalized Intensity/min × 1000), position A6 [2] | Relative Initial Rate (Normalized Intensity/min × 1000), position A15 [2] | Relative Initial Rate (Normalized Intensity/min × 1000), position A19 [2] | Relative Initial Rate (Normalized Intensity/min × 1000), position A27 [2] | Relative Initial Rate (Normalized Intensity/min × 1000), position A30 [2] | Relative Initial Rate (Normalized Intensity/min × 1000), position C10 [2] | Relative Initial Rate (Normalized Intensity/min × 1000), position C33 [2] | Relative Initial Rate (Normalized Intensity/min × 1000), position G5 [2] | further results
1 | GGHDRFK-Cu [9-Cu] | 0.033 |  |  |  |  |  |  |  |  |  |  |  |  |  |  |  |  |  |  |  | 
2 | GGHYAFK-Cu [5-Cu] | 0.018 | 0.2 ± 0.1 | 0.2 ± 0.1 | 1.2 ± 0.1 | 0.8 ± 0.1 | 0.1 ± 0.1 | 0.1 ± 0.1 | 1.0 ± 0.2 | 0.5 ± 0.1 | 0.6 ± 0.1 | 1.5 ± 0.6 | 0.2 ± 0.1 | - ^a | - ^a | 1.0 ± 0.7 Normalized Intensity/min × 1000 | 1.1 ± 0.3 Normalized Intensity/min × 1000 | - ^a | 1.0 ± 0.2 Normalized Intensity/min × 1000 | <1 Normalized Intensity/min × 1000 | <1 Normalized Intensity/min × 1000 | Relative Initial Rate (Normalized Intensity/min × 1000), position G9 [2]: - ^a; Relative Initial Rate (Normalized Intensity/min × 1000), position G11 [2]: - ^a; Relative Initial Rate (Normalized Intensity/min × 1000), position G28 [2]: - ^a; Relative Initial Rate (Normalized Intensity/min × 1000), position U12 [2]: <1 Normalized Intensity/min × 1000; Relative Initial Rate (Normalized Intensity/min × 1000), position U14 [2]: - ^a; Relative Initial Rate (Normalized Intensity/min × 1000), position U25 [2]: 3.1 ± 0.6 Normalized Intensity/min × 1000; Relative Initial Rate (Normalized Intensity/min × 1000), position U26 [2]: - ^a; Relative Initial Rate (Normalized Intensity/min × 1000), position U29 [2]: - ^a; Relative Initial Rate (Normalized Intensity/min × 1000), position U31 [2]: - ^a
3 | GGHARFK-Cu [4-Cu] | 0.038 | 0.5 ± 0.1 | 0.5 ± 0.1 | 1.2 ± 0.4 | 0.1 ± 0.1 | 1.1 ± 0.4 | 1.5 ± 0.4 | 0.2 ± 0.1 | 0.8 ± 0.1 | 1.1 ± 0.4 | 0.4 ± 0.1 | 1.4 ± 0.3 | - ^a | 14.2 ± 4.6 Normalized Intensity/min × 1000 | 2.9 ± 1.4 Normalized Intensity/min × 1000 | 2.1 ± 0.3 Normalized Intensity/min × 1000 | <1 Normalized Intensity/min × 1000 | - ^a | - ^a | - ^a | Relative Initial Rate (Normalized Intensity/min × 1000), position G9 [2]: 2.0 ± 0.5 Normalized Intensity/min × 1000; Relative Initial Rate (Normalized Intensity/min × 1000), position G11 [2]: - ^a; Relative Initial Rate (Normalized Intensity/min × 1000), position G28 [2]: - ^a; Relative Initial Rate (Normalized Intensity/min × 1000), position U12 [2]: - ^a; Relative Initial Rate (Normalized Intensity/min × 1000), position U14 [2]: - ^a; Relative Initial Rate (Normalized Intensity/min × 1000), position U25 [2]: - ^a; Relative Initial Rate (Normalized Intensity/min × 1000), position U26 [2]: 1.9 ± 0.4 Normalized Intensity/min × 1000; Relative Initial Rate (Normalized Intensity/min × 1000), position U29 [2]: - ^a; Relative Initial Rate (Normalized Intensity/min × 1000), position U31 [2]: 1.4 ± 0.4 Normalized Intensity/min × 1000
4 | GGHFRFK-Cu [12-Cu] | 0.01 |  |  |  |  |  |  |  |  |  |  |  |  |  |  |  |  |  |  |  | 
5 | GGHYRAK-Cu [6-Cu] | 0.001 | 0.7 ± 0.1 | 0.8 ± 0.1 | 0.1 ± 0.1 | 0.7 ± 0.2 | 0.6 ± 0.1 | 1.2 ± 0.1 | 0.8 ± 0.1 | 0.9 ± 0.3 | 1.2 ± 0.3 | 1.2 ± 0.2 | 1.9 ± 0.1 | 1.7 ± 0.5 Normalized Intensity/min × 1000 | <1 Normalized Intensity/min × 1000 | - ^a | - ^a | 2.4 ± 0.3 Normalized Intensity/min × 1000 | - ^a | 1.4 ± 0.5 Normalized Intensity/min × 1000 | - ^a | Relative Initial Rate (Normalized Intensity/min × 1000), position G9 [2]: - ^a; Relative Initial Rate (Normalized Intensity/min × 1000), position G11 [2]: <1 Normalized Intensity/min × 1000; Relative Initial Rate (Normalized Intensity/min × 1000), position G28 [2]: 2.3 ± 1.6 Normalized Intensity/min × 1000; Relative Initial Rate (Normalized Intensity/min × 1000), position U12 [2]: - ^a; Relative Initial Rate (Normalized Intensity/min × 1000), position U14 [2]: <1 Normalized Intensity/min × 1000; Relative Initial Rate (Normalized Intensity/min × 1000), position U25 [2]: - ^a; Relative Initial Rate (Normalized Intensity/min × 1000), position U26 [2]: - ^a; Relative Initial Rate (Normalized Intensity/min × 1000), position U29 [2]: - ^a; Relative Initial Rate (Normalized Intensity/min × 1000), position U31 [2]: - ^a
6 | GGHKFRY-Cu [8-Cu] | 0.007 | 0.1 ± 0.1 | 0.2 ± 0.1 | 0.4 ± 0.1 | 1.3 ± 0.2 | 0.3 ± 0.1 | 0.1 ± 0.1 | 0.9 ± 0.1 | 0.5 ± 0.1 | 1.1 ± 0.4 | 0.7 ± 0.1 | 0.7 ± 0.1 | - ^a | - ^a | - ^a | 1.1 ± 0.3 Normalized Intensity/min × 1000 | <1 Normalized Intensity/min × 1000 | - ^a | - ^a | 3.7 ± 1.8 Normalized Intensity/min × 1000 | Relative Initial Rate (Normalized Intensity/min × 1000), position G9 [2]: - ^a; Relative Initial Rate (Normalized Intensity/min × 1000), position G11 [2]: 0.6 ± 0.2 Normalized Intensity/min × 1000; Relative Initial Rate (Normalized Intensity/min × 1000), position G28 [2]: <1 Normalized Intensity/min × 1000; Relative Initial Rate (Normalized Intensity/min × 1000), position U12 [2]: - ^a; Relative Initial Rate (Normalized Intensity/min × 1000), position U14 [2]: - ^a; Relative Initial Rate (Normalized Intensity/min × 1000), position U25 [2]: <1 Normalized Intensity/min × 1000; Relative Initial Rate (Normalized Intensity/min × 1000), position U26 [2]: <1 Normalized Intensity/min × 1000; Relative Initial Rate (Normalized Intensity/min × 1000), position U29 [2]: <1 Normalized Intensity/min × 1000; Relative Initial Rate (Normalized Intensity/min × 1000), position U31 [2]: - ^a
7 | GGHNRFK-Cu [10-Cu] | 0.004 |  |  |  |  |  |  |  |  |  |  |  |  |  |  |  |  |  |  |  | 
